High-throughput results from PubChem.
Most compounds without a hit are left out; they make up all but 1.7% or so of the library.
LMPTP block: blocks human LMPTP phosphatase; hit rate 0.22% among 360,000; AID 651560; recombinant LMPTP-A, OMFP fluorogenic substrate, fluorescence intensity; inhibition, % at 20 µM;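 active = compounds that cut the enzyme signal by at least half of the control window in the single-dose screen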;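 also: plate controls were DMSO wells with enzyme plus substrate for no effect and substrate without enzyme for full effect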
Target sequence (P24666 whole entry, looked up): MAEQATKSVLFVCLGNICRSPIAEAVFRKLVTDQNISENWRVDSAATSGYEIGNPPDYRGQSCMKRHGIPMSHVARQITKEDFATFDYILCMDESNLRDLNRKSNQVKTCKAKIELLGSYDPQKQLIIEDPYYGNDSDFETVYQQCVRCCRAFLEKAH
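Assay system: LMPTP-A phosphatase enzyme | Input: 0.625 nM enzyme | Also added: Fluorogenic phosphatase substrate OMFP at 400 µM final | Compound dosing: One test concentration per compound, 20 µM, with 3% DMSO overall | Schedule: 50 min enzyme reaction at room temperature, protected from light | Signal: Fluorescence intensity | Benchmarks: no-enzyme and uninhibited controls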
Scp1 inh: inhibitors of human Scp-1 phosphatase | inhibition, % at 20 µM | Recombinant Scp1, phosphopeptide, malachite green phosphate absorbance | AID 493091 | hit rate 0.88% among 340,000 | Q9GZU7;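 active = inhibition above about 50% at 20 µM, limit read from the data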;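 also: plate controls were DMSO wells with enzyme for no effect and wells lacking enzyme for full effect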
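Times: enzyme reaction 45 min at room temperature, colour 5 min, stabilisation 30 min. Material: SCP-1 catalytic fragment, aa 76-261. Medium: Acidic Tris acetate buffer with magnesium and detergent. Signal: colorimetric free-phosphate detection, absorbance 630 nm. Read-out basis: % inhibition of SCP-1 phosphate liberation. Reagent: Phosphorylated 17-residue peptide substrate.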
DNMT1 inh: DNMT1 (human) enzyme inhibition; P26358; DNMT1 molecular beacon, Hinp1I cleavage, fluorescence; inhibition (reported as % activation of signal), % at 10 µM; hit rate 0.83% among 360,000; AID 588458; in the data active = inhibition above about 50%
SUMO1 PPI mod: SUMO1-SIM interaction modulation | P63165 | SUMO1 binding to a labelled peptide, TR-FRET, 1 h | inhibition, % at 20 µM | hit rate 0.33% among 360,000 | AID 602429; in the data active = inhibition above about 37%
STEP block: STEP (human) phosphatase inhibition; P54829; recombinant STEP, OMFP fluorogenic substrate, fluorescence; inhibition, % at 20 µM; hit rate 0.25% among 360,000; AID 588621;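 active = inhibition at 20 µM, scaled per plate between control wells, above about 37%, limit read from the data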;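 also: 0% = DMSO with enzyme and substrate and 100% = substrate only without enzyme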
Target sequence (P54829 whole entry, looked up): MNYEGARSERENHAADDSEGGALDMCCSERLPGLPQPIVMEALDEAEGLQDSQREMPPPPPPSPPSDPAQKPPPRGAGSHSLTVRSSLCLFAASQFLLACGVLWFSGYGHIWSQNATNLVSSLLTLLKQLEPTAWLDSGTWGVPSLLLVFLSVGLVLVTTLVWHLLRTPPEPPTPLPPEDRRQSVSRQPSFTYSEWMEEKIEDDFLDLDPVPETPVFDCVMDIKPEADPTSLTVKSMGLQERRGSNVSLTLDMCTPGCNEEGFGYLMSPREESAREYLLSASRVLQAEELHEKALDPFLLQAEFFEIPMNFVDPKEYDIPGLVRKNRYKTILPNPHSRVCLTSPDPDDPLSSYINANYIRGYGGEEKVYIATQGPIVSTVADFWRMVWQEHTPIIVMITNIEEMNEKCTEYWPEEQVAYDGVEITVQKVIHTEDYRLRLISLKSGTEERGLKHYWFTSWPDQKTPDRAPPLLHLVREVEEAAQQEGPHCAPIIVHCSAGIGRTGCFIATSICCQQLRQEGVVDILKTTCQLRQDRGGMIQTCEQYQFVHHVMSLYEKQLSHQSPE
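material = STEP tyrosine phosphatase | reagent = fluorogenic phosphatase substrate OMFP at 25 µM final | doses = single compound dose of 20 µM, 1% DMSO final | schedule = 20 min reaction, room temperature, in the dark | measured by = fluorescence, 480/540 nm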
Scp-1 conf: confirmation of human Scp-1 phosphatase inhibitors; shares compounds with Scp1 inh; recombinant SCP-1 catalytic domain, phosphate release, malachite green absorbance; inhibition, % at 20 µM; hit rate 61% among 2,500;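 also: plate controls were DMSO with enzyme for no effect and buffer wells lacking enzyme for full effect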
MG interference: counter-screen for Scp-1 inhibitors: colorimetric interference. shares compounds with Scp1 inh. Colorimetric interference counterscreen, malachite green absorbance 630 nm. apparent inhibition (interference), % at 20 µM. 2,500 tested, under 10 active;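 also: compounds added after enzyme reaction finished so only phosphate colour detection is probed; plate controls were DMSO wells with completed Scp-1 reaction for no effect and substrate wells lacking enzyme for full effect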
Scp-1 Tm shift: validation of human Scp-1 inhibitors by thermal shift binding | shares compounds with Scp1 inh | Recombinant SCP1, Sypro Orange thermal shift Tm | thermal shift relative to vanadate control, % at 40 µM | hit rate 25% among 1,500 | AID 540329;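 active = substances whose mean melting-temperature shift, as a percentage of the reference inhibitor's shift, reaches about 5.3%, limit read from the data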;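 also: 0% = Tm of DMSO wells and 100% = Tm with sodium orthovanadate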
Starred values were filed as active, the others as inactive; nt = not tested or not shown.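 The calls were made as follows, unless noted: active = inhibition of at least 30% at 20 µM; inactive = the rest.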

SMILES	LMPTP block	Scp1 inh	DNMT1 inh	SUMO1 PPI mod	STEP block	Scp-1 conf	MG interference	Scp-1 Tm shift
Cc1cccc(C(=O)Oc2ccc(/C=N/NC(=O)Cc3ccc([N+](=O)[O-])cc3)cc2)c1	0.3	52.2*	13.6	-0.1	-0.9	35.7*	-17.0	3.6
Cc1cccc(N2CCN(C(=O)c3ccc(S(=O)(=O)N(C)c4ccccc4)cc3)CC2)c1C	4.4	98.5*	-5.0	-3.8	-0.3	74.8*	-16.9	-26.5
Cc1ccc(NC(=O)COc2ccc(/C=N/NC(=O)CSCc3ccccc3)cc2)cc1	0.1	84.8*	2.4	-0.2	-0.8	70.0*	-14.0	-5.0
O=C(N/N=C/c1cn(-c2ccccc2)nc1-c1ccc2c(c1)OCCO2)c1ccncc1	30.6	75.2*	1.9	2.3	8.8	57.2*	-14.5	-14.7
N#CC1=C(SCC(=O)Nc2ccc(C(=O)O)cc2)NC(=O)CC1c1ccco1 (stereo unspecified)	0.1	52.3*	28.5	27.2	22.4	45.6*	-14.2	4.7
CC(C(=O)NCc1cccs1)N1CCN(S(=O)(=O)c2ccc3c(c2)OCCCO3)CC1 (stereo unspecified)	-1.1	1.0	0.3	-1.8	0.5	nt	nt	nt
O=C(O)CN1C(=O)/C(=C2\C(=O)N(Cc3ccccc3Cl)c3ccccc32)SC1=S	9.4	82.5*	9.1	-1.5	52.4*	61.7*	-19.7	15.9*
Cc1c(CCC(=O)O)c(=O)oc2c(C)c3occ(-c4ccc(Br)cc4)c3cc12	90.3*	66.9*	12.0	51.6*	21.6	65.7*	-27.7	-6.4
COc1ccc(NS(=O)(=O)c2cccc(C(=O)NNC(=O)c3ccccc3O)c2)cc1	-0.9	-15.2	1.6	3.3	-0.7	nt	nt	nt
COc1ccc(CNC(=O)NC(C)(C)c2cccc(C(C)(C)NC(=O)NCc3ccc(OC)cc3)c2)cc1	0.3	-2.5	4.8	-3.4	0.1	nt	nt	nt
CC(C)NC(=O)CSc1nnc2sc3ccccc3n12	-0.4	7.1	6.5	1.6	0.3	nt	nt	nt
Cc1cc(C)c(C#N)c(Cl)n1	-0.5	66.3*	-0.1	3.8	-0.6	-24.6	-21.4	nt
COc1cccc(NC(=O)C2CCCN(S(=O)(=O)c3cccc4cccnc34)C2)c1 (stereo unspecified)	-0.5	86.4*	-1.6	-0.7	2.4	5.4	-1.0	nt
CCCCN(C)c1c(C)nc2ccc(C(=O)N3CCN(C(C)=O)CC3)cn12	0.3	nt	3.9	2.0	-2.5	nt	nt	nt
CCOC(=O)c1c(N)sc2c1CCC(CC)C2 (stereo unspecified)	2.2	-3.4	0.5	-5.0	0.7	nt	nt	nt
COc1ccc(/C=N/Nc2ncc(Br)cn2)c(OC)c1	11.3	57.3*	19.6	-5.8	15.4	37.5*	2.5	-17.4
CCc1nc2ccc(C(=O)NCCC(C)C)cn2c1N(CC)CCOC	-0.8	nt	-3.7	2.5	0.3	nt	nt	nt
O=C(c1[nH]c(C(F)(F)F)nc1-c1ccccc1)N1CCN(c2ncccn2)CC1	-2.0	nt	-1.7	3.7	-0.4	nt	nt	nt
COc1ccc(/C=C2\C(=O)NCC(=O)N2C)cc1	-3.0	89.3*	0.4	2.8	-1.9	-12.9	-15.1	nt
CSc1nnc(-c2ccccc2)n1N	-1.6	-7.9	2.0	-6.9	-7.7	nt	nt	nt
CC1CCN(CC(=O)Nc2nn(-c3ccccc3)nc2C(N)=O)CC1	-1.3	-5.0	0.7	5.1	-3.2	nt	nt	nt
O=C(NCCCc1ccccc1)c1ccc([N+](=O)[O-])cc1Cl	-0.3	0.3	-0.5	-33.8	-1.8	nt	nt	nt
O=C(CCN1C(=O)C2CCCCC2C1=O)Nc1nc2ccc(F)cc2s1 (stereo unspecified)	-0.5	-1.7	3.3	5.1	-1.5	-9.7	-13.6	nt
Cc1ccc(C(=O)N2CCN(c3ncnc4c(C)csc34)CC2)cc1	0.5	58.3*	0.2	1.7	0.4	4.5	-1.0	nt
CCN(CC)S(=O)(=O)c1cc(C(=O)OC(C)C(=O)NCc2ccco2)ccc1C (stereo unspecified)	-1.0	-5.7	3.1	2.7	0.3	nt	nt	nt
SMILES	LMPTP block	Scp1 inh	DNMT1 inh	SUMO1 PPI mod	STEP block	Scp-1 conf	MG interference	Scp-1 Tm shift
CC(=O)N=c1c(C#N)cc2c(=O)n3cccc(C)c3nc2n1CCCOC(C)C	24.7	-3.5	41.0	7.1	-0.2	nt	nt	nt
COc1ccc(NC(=O)Nc2ccc(N(C)C)cc2)cc1	0.2	56.6*	-8.5	1.1	-3.6	-3.0	-13.9	nt
CC(C)(C)c1cc(C2COC(=O)COCCOCC(=O)OCCOCCO2)cc(C(C)(C)C)c1O (stereo unspecified)	1.1	-1.8	2.3	-2.1	-1.4	nt	nt	nt
CN1CCN(S(=O)(=O)c2cccc(C(=O)N(C)CC(=O)Nc3ccc(F)c(F)c3F)c2)CC1	-0.4	94.7*	1.8	4.2	2.9	17.4	-9.0	nt
CCOC(=O)/C=C1\CN(CCC(C)C)S(=O)(=O)c2ccccc21	-0.1	59.1*	2.2	-7.6	-0.4	31.1*	-20.3	-23.3
O=C(NCc1ccccn1)C1CCN(S(=O)(=O)c2cnc[nH]2)CC1	0.6	60.4*	0.1	-0.2	-2.6	33.3*	-12.9	-4.7
Cc1ccc(COC(=O)Cc2coc3cc(O)ccc23)cc1	3.6	-7.1	2.2	8.8	0.2	nt	nt	nt
Cc1cc(C(=O)NCCc2ccc(S(N)(=O)=O)cc2)c(C)o1	0.2	0.7	3.4	2.9	-0.1	nt	nt	nt
COc1ccc(/C=N/N=C2/NC(=O)C(CC(=O)O)S2)cc1OCc1ccccc1Cl (stereo unspecified)	-1.3	80.8*	3.2	7.1	1.1	72.1*	-3.5	-5.3
CC1(C)CC[C@]2(C(=O)O)CC[C@]3(C)C(=CCC4[C@@]5(C)CC[C@H](O)C(C)(C)C5CC[C@]43C)C2C1 (stereo partly specified)	25.0	56.4*	77.8*	4.6	nt	16.7	3.9	nt
COc1ccc(NC(=O)C2Cc3c(-c4ccc(NC(C)=O)cc4)ccnc3O2)cc1OC (stereo unspecified)	-2.4	nt	2.7	-3.2	-3.2	nt	nt	nt
O=C(COc1ccccc1Cl)Nc1ccc(S(=O)(=O)Nc2ccccn2)cc1	0.6	1.8	2.2	4.3	-0.2	nt	nt	nt
CCc1nc2ccc(C(=O)NCCCn3ccnc3)cn2c1N(C)C(=O)c1cccc(OC)c1	-3.5	nt	0.7	1.4	-2.9	nt	nt	nt
Cc1cccc(OCC(=O)N(C)CC(=O)Nc2cccc(F)c2)c1C	-6.0	-14.9	-1.5	3.1	-3.0	nt	nt	nt
Cc1cc(OCC(=O)OCC(=O)N2c3ccccc3NC(=O)C2(C)C)ccc1Cl	7.1	59.8*	33.1	9.2	-0.9	57.2*	-18.9	0.7
